One series relates to MCF7. Briefly: Antiproliferative activity against human MCF7 cells by MTT assay. It counts as functional, cell-based. In outline:
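MCF-7 cells grown in Eagle's MEM with 10% FBS, 2 mM L-glutamine, penicillin/streptomycin and 1% non-essential amino acids. Seeded at 2.5×10^4 cells/mL, left 24 h at 37°C, then treated 72 h across 1 nM–100 μM from ethanol stocks (vehicle 1% v/v). MTT at 1 mg/mL final for 2 h in darkness, DMSO solubilisation, absorbance read. IC50 is the mean of at least three experiments in triplicate.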

In the next series the test system is MDA-MB-231. Put plainly: Antiproliferative activity against human MDA-MB-231 cells by MTT assay. In kind it is functional, cell-based. The essentials:
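MDA-MB-231 cells in DMEM with 10% FBS, 2 mM L-glutamine and penicillin/streptomycin were seeded at 2.5×10^4 cells/mL and held 24 h at 37°C. They then got ethanol-stock compound over 1 nM–100 μM (vehicle 1% v/v ethanol) for 72 h. MTT at 1 mg/mL final was added for 2 h in the dark, then DMSO for 20 min before absorbance. Untreated = 100% viability. IC50 is the mean ± S.E.M. of ≥3 triplicate experiments.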
(In general: Formazan colour is commonly taken as a measure of viable cells.)

Series [1] can be described thus: Cytotoxicity against CD-1 mouse mammary epithelial cells seeded at 25000 cells/ml assessed as viable cells at 10 uM after 72 hrs by alamar blue assay. In kind it is cell-based, Epithelial cell. The following applies: read-out: Activity. The essentials: (§1)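 Primary mammary epithelial cells came from 14-18 day pregnant CD-1 mice and were seeded at 25,000 or 50,000 cells/mL. After 24 h they were exposed 72 h to 1 nM–100 μM compound from ethanol stocks (vehicle ethanol 1% v/v). Viability was read with alamar blue.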
A general note: The colour change of resazurin is a common sign of viable cells or microbes.

A short description of series [2]: Cytotoxicity against CD-1 mouse mammary epithelial cells seeded at 50000 cells/ml assessed as viable cells at 10 uM after 72 hrs by alamar blue assay. In kind it is cell-based, Epithelial cell. The following applies: read-out: Activity. In outline: as §1
Series [3] can be described thus: Cytotoxicity against CD-1 mouse mammary epithelial cells seeded at 25000 cells/ml assessed as viable cells at IC50 after 72 hrs by alamar blue assay. It counts as cell-based, Epithelial cell. The following applies: read-out: Activity. In outline: as §1
A short description of series [4]: Cytotoxicity against CD-1 mouse mammary epithelial cells seeded at 50000 cells/ml assessed as viable cells at IC50 after 72 hrs by alamar blue assay. It counts as cell-based, Epithelial cell. The note with it: read-out: Activity. In outline: as §1
The species named for another series is Bos taurus. Briefly: Inhibition of bovine tubulin polymerization assessed as reduction in Vmax at 10 uM by spectrophotometry. In outline:
(§2)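 Purified bovine tubulin was mixed with GTP and polymerisation started by warming from 4 °C to 37 °C. Absorbance at 340 nm was recorded every 30 s for 60 min at 37 °C, with 1% v/v ethanol as vehicle. Fold change in Vmax was calculated against the ethanol control. Runs were in triplicate.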

Series [5] is described as follows: Inhibition of bovine tubulin polymerization assessed as concentration required for 50% Vmax inhibition by spectrophotometry. Also noted: species or system Bos taurus.
Series [6] is described as follows: Inhibition of bovine tubulin polymerization by spectrophotometry. On the set-up: species or system Bos taurus. In outline: as §2

The record followed here is ChEMBL document CHEMBL1765074, “Synthesis, evaluation and structural studies of antiproliferative tubulin-targeting azetidin-2-ones” (Bioorg Med Chem, 2011).

The term IC50 denotes the concentration that gives 50% inhibition. In the series with MCF7, `COc1ccc([C@@H]2C(c3ccoc3)C(=O)N2c2cc(OC)c(OC)c(OC)c2)cc1` (mixture of isomers) yielded a 50% inhibitory concentration (IC50) of 0.15 µM.

Take `COc1ccc([C@@H]2[C@@H](C(O)c3ccc(C)s3)C(=O)N2c2cc(OC)c(OC)c(OC)c2)cc1` (stereo not given in full): the IC50 with MCF7 was determined as 1.26 µM.

The compound `COc1ccc([C@@H]2C(c3cc4ccccc4n3C)C(=O)N2c2cc(OC)c(OC)c(OC)c2)cc1` (stereo not given in full) came in with a half-inhibitory concentration (IC50) in the series on MCF7 of 6.6 µM.

`COc1ccc([C@@H]2[C@@H](c3cccs3)C(=O)N2c2cc(OC)c(OC)c(OC)c2)cc1O`: the IC50 was found to be 0.007 µM in the series with MCF7, 0.18 µM in the series with MDA-MB-231, 1.37 µM in series [5] and 6.25 µM in series [6]. In addition, the viability at 72 h, 10 µM in series [1] amounted to 71.2%; in [2], 74.8%. The viability at 72 h in [3] was determined as 90.7%; in series [4], 90.6%. Moreover, the fold change (FC) in the series filed under Bos taurus came out at 3.2.

In the series with MCF7, `COc1ccc([C@@H]2[C@@H](C(=O)c3ccsc3)C(=O)N2c2cc(OC)c(OC)c(OC)c2)cc1` yielded a 50% inhibitory concentration (IC50) of 0.47 µM.

In the series on MCF7, `COc1cc(N2C(=O)[C@H](c3cccs3)[C@H]2c2cccs2)cc(OC)c1OC` (mixture of isomers) registered an IC50 of 0.91 µM.

In the case of `COc1ccc([C@@H]2[C@@H](C(=O)c3cccs3)C(=O)N2c2cc(OC)c(OC)c(OC)c2)cc1`, in the series with MCF7, it took 0.95 µM to reach half-maximal inhibition (IC50).
